Data on three compounds can be found in paper PMC3546139 (Molecular cancer therapeutics, 2012).

Where two headings read alike, the source gives them in different places.

The subject of data set [1] is FOM103 normal human melanocytes. The experiment in a line: MTS cell viability assay, FOM103. Conditions: Melanocyte, read-out: IC50, cell viability (MTS). Format: cell-based. (In general: Tetrazolium dyes change colour on reduction, which living cells bring about.)
Data set [2] has as its system UACC903 melanoma cells (metastatic). The experiment in a line: MTS cell viability assay, UACC 903. The data set is classed as cell-based. As to conditions: Homo sapiens, read-out: IC50, cell viability (MTS).
Data set [3] relates to melanoma cells. Nature of the data set: MTS cell viability assay, melanoma cells. Format: cell-based. Conditions: Homo sapiens, read-out: average IC50 for killing melanoma cells.
Data set [4] deals with FF2441 human fibroblast cells. The experiment in a line: MTS cell viability assay, FF2441. The data set is classed as cell-based. Conditions: read-out: IC50, cell viability (MTS).
Data set [5] deals with 1205 Lu melanoma cells (metastatic). The experiment in a line: MTS cell viability assay, 1205 Lu. Conditions: Homo sapiens, 24 h, read-out: IC50, cell viability (MTS). Format: cell-based.
Data set [6] deals with cultured cells. As to conditions: cited from earlier work.
Data set [7] can be described thus: Survival and body weight of mice, daily i.p. injection for seven days. The data set is classed as in vivo. As to conditions: 0.127 µmoles i.p. daily, 7 days of treatment, n = 3. The method in brief: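 Mice received test compound intraperitoneally once daily for seven days at 0.032–0.064, 0.127 or 0.127–0.254 µmoles depending on agent, n = 3 per group. Survival and body-weight change were recorded.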

The conditions of data set [8]: doses of 200 mg per day, cited from earlier work.
Data set [9] concerns COX-2 expression in 1205 Lu and UACC 903 cells. The experiment in a line: Western blot of COX-2 / COX-1 expression after MAP kinase pathway inhibitors. The data set is classed as cell-based, human. The method in brief: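 Melanoma cells (1.5×10^6/100 mm dish) were treated 48 h after plating for 6–72 h with a B-Raf inhibitor (0.2–20 µmol/L) or a MEK inhibitor (2.5–50 µmol/L). Separately, cells were nucleofected with 100 pmoles siRNA against V600E B-Raf, MEK1, MEK2, ERK1 or ERK2, with lysates taken at day 4 or 6. Blots were probed for COX-1 and COX-2 and detected by enhanced chemiluminescence.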

Data set [10] concerns sporadic melanomas with mutant V600EB-Raf. As to conditions: melanoma patients; cited from earlier work.

Turning to `Cc1ccc(-c2cc(C(F)(F)F)nn2-c2ccc(S(N)(=O)=O)cc2)cc1` [Celecoxib, 4-[5-(4-methylphenyl)-3-(trifluoromethyl)-1H-pyrazol-1-yl]benze nesulfonamide], the half-inhibitory concentration (IC50) – broadly, the concentration needed to halve the response being measured – in [1] (48 h) is greater than 100 µM; in [1] (72 h) it was 68 ± 1.2 µM; in data set [1], greater than 100 µM; in data set [2] (UACC-903, 24 h) it was greater than 100 µM; in data set [2] (UACC-903, 48 h) it was greater than 100 µM; in data set [3], 55.6 µM. The IC50 was greater than 100 µM in [4] (FF2441, 24 h); greater than 100 µM in data set [4] (FF2441, 48 h); greater than 100 µM in data set [5]. Further, the “concentrations required to induce apoptosis of cultured cells” value in data set [6] is 25 to 100 µmol/L. In [6], the “concentrations required to trigger apoptosis in cultured cells” value is 25 to 100 µmol/L. Besides, in [7], the animal mortality entry is recorded as “death of all animals”. Besides, the “side effects associated with clinical use” value is reported as “cardiovascular side effects” in data set [8] (ref 15, 16) and “cardiovascular side-effects” in data set [8] (ref 33).
Regarding `CCCS(=O)(=O)Nc1ccc(F)c(C(=O)c2c[nH]c3ncc(-c4ccc(Cl)cc4)cc23)c1F` [PLX-4032], the results for the COX-2 protein expression result in data set [9] (1205 Lu cells) and in data set [9] (UACC 903 cells) were “decreased COX-2 protein expression beginning after 12 h of treatment” and “significant decrease was seen from 24 h of treatment”, respectively. Besides, in [9] (either cell line (1205 Lu, UACC 903)), the COX-1 expression result is “no changes were observed in COX-1 expression”. In addition, the response rates entry in data set [10] is “up to 80%”.
Consider `N#CC(=C(/N)Sc1ccccc1N)/C(C#N)=C(/N)Sc1ccccc1N` [U0126], for which, in data set [9] (1205 Lu and UACC 903 cell lines), the “levels of COX-2 protein and COX-1” value is recorded as “reduced levels of COX-2 protein without affecting COX-1”.
